Screens (PubChem BioAssay)
Hits are enriched below; roughly 2.9% of the tested compounds scored in any of these assays.
CDK5 p35 inh: inhibitors of human CDK5/p35 kinase, primary screen, biochemical, single concentration | Cyclin-dependent kinase 5 (Homo sapiens) + Cyclin-dependent kinase 5 activator 1 (Homo … | Recombinant CDK5/p35, ADP-Glo luminescence, 60 min | inhibition, % at 10 µM | 0.01% of 330,000 active | AID 488839, 2010;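 active = highest replicate inhibition of at least 50% and at least 75% of replicates reaching 50%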;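 note: plate controls were DMSO neutral control for no effect and GW8510 at 10 µM for full effect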
INS-1E GSIS act: GLuc luminescence reporter in INS-1E cells, primary screen for activators of glucose-dependent secretion of insulin; INS-1E GLuc reporter insulin secretion, 2-3 h; activation, % at 16.6 µM; 0.61% of 370,000 active;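 active = lowest replicate activation of at least 40%, so every replicate reaches that level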;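 note: 0% = median of neutral control wells and 100% = median of IBMX positive control wells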
Cneo AK release: Cryptococcus neoformans cell lysis inducers, primary screen, AK release luminescence, single concentration; C. neoformans lysis, adenylate kinase release luminescence, 4 h; normalised: neutral wells 0, clomiphene wells 100; 0.2% of 360,000 active; lysis activity, % at 15 µM;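 active = mean lysis activity across replicates of at least 80%, whatever share of replicates individually reach that level; inactive = mean lysis activity below 80%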
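Assay system: C. neoformans cells. Amount: yeast cell density of 5 × 10^6 cells/mL. Technique: AK luminescence. Buffer or medium: YPD. Times: static 4 h at 37 °C with compound, 1 h detection. Dosing: single-point compound dose. Read-out: lysis from increased AK signal.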
HIV Env fusion: inhibitors of HIV-1 Env-driven cell-cell fusion, primary screen, HeLa-JRFL effector, CEM21 target cells, luciferase. inhibition, % at 12.3 µM. 1.1% of 360,000 active. AID 651610, 2012;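 active = mean replicate inhibition score of at least 50 and every replicate individually at or above 50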;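 note: 0% = plate neutral controls and 100% = maraviroc near 300 nM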
dFosB act-1: activators of delta FosB homodimer, primary screen, biochemical, fluorescence polarization, TAMRA-CDK5 oligo, single point. Protein FosB (Mus musculus), P13346. AID 493131, 2011. purified delta FosB; percent of positive-control signal above neutral wells. activation, % at 25 µM. 0.99% of 340,000 active;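 active = mean activation above about 17%, with every replicate also reaching it, limit read from the data, passing the limit was not always enough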
Target sequence (P13346 whole entry, looked up): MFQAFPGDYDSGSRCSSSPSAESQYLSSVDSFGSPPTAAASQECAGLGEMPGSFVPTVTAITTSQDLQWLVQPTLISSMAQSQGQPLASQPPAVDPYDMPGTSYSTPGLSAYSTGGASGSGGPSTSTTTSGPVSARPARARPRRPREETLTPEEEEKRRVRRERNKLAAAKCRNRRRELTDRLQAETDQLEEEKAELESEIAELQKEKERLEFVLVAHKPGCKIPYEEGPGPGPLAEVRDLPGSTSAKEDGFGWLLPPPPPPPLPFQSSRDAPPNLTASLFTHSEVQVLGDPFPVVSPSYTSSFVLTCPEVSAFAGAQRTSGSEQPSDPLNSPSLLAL
PAX8 reporter: inhibitors of PAX8-driven TPO luciferase reporter, primary screen, RMG-I cells, single concentration. 1.2% of 360,000 active. SteadyGlo, 24 h. inhibition, % at 12.6 µM;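 active = mean replicate inhibition at least 60% with every replicate also reaching 60%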;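 note: luciferase light reporting Pax8 driven TPO promoter activity; plate controls were median of neutral control wells for no effect and mitoxantrone controls for full effect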
dFosB act-2: activators of mouse delta FosB DNA binding, confirmation, biochemical, fluorescence polarization, TAMRA-CDK5 oligo, cherry-picked samples; AID 588690, 2011; activation, % at 24.9 µM; purified delta FosB; normalised: neutral wells 0, positive control 100; 2,400 tested, under 10 active; shares compounds with dFosB act-1;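 active = highest replicate activation at or above 34% and every replicate reaching that threshold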;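 note: higher polarization means more probe DNA bound by delta FosB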
* hit, by the source's call; · = no result shown; [ ] = remark or other dose.

SMILES	CDK5 p35 inh	INS-1E GSIS act	Cneo AK release	HIV Env fusion	dFosB act-1	PAX8 reporter	dFosB act-2
O=C(O)c1ccc(/C=N/Nc2nc3ccccc3[nH]2)cc1	0.0	-1.0	-0.7	-46.7	25.0*	-31.6	0.1
Cc1cccc(Nc2nnc(SCC(=O)NC3CCCc4ccccc43)s2)c1 (stereo not given)	·	-16.9	0.2	·	21.2*	30.5	-2.9
Cc1ccc(NC(=O)/C(C#N)=C/c2ccc(C)s2)c(C)c1	-1.8	·	-0.2	·	16.7*	·	3.8
C[C@H](CO)N1C[C@H](C)[C@H](CN(C)C(=O)Nc2ccc(F)cc2)Oc2ccc(NC(=O)Nc3ccc4c(c3)OCO4)cc2CC1=O	·	-6.5	-0.3	7.2[16.7 µM]	·	0.5	·
O=C(CSc1nccn(-c2cccc(F)c2)c1=O)Nc1ccc(Cl)cc1F	-1.0	-2.9	0.1	-23.4	21.4*	-80.6	0.4
Cc1ccc(C(=O)NC(NC(=O)c2ccc(C)cc2)C(Cl)Cl)cc1	-0.7	·	-1.9	·	24.4*	·	1.4
N#CCCn1cc(/C=N/NC(N)=S)c(-c2ccc(-c3ccccc3)cc2)n1	1.4	0.7	·	7.8	27.5*	0.8	3.8
COc1ccc(N(CC(=O)N2CCc3ccccc32)S(=O)(=O)c2c(C)n[nH]c2C)cc1	-0.1	·	2.1	-27.2	36.5*	10.5	2.4
O=S(=O)(c1ccccc1)N1CCCCN2[C@H](C1)[C@@H](c1ccc(-c3ccccc3F)cc1)[C@@H]2CO	·	·	3.6	·	·	-19.7	·
CN1C(=O)c2cc(NC(=O)Cc3cccs3)ccc2OC[C@@H]2O[C@@H](CC(=O)NCC3CC3)CC[C@H]21	·	-4.3	-4.4	-33.2[16.7 µM]	·	2.7	·
O=C1C(c2ccccc2)SC(=Nc2ccccc2)N1S(=O)(=O)c1ccccc1 (stereo not given)	-1.2	·	0.6	·	20.9*	·	4.2
CN(C)CCNC(=O)c1cccc(-c2cnc3c(NC=O)cc(-c4ccc(F)cc4)cn23)c1	·	10.5	-11.7	-23.5	·	18.0	·
COc1ccccc1CNC(=O)/C=C/c1cc2c(cc1Br)OCO2	-1.1	·	3.7	·	44.7*	·	-3.2
Cc1cc(Nc2cccc(Cl)c2)nc(NCc2ccccc2)n1	0.3	14.6	·	58.0	40.9*	7.6	-1.4
O=C(Nc1ccccc1Cl)c1ccc2c(=O)n3c(nc2c1)CCC3	1.2	12.0	-1.9	-98.0	-10.1	-92.0	·
COc1ccc(Cl)c2sc(N(CCN(C)C)C(=O)CCS(=O)(=O)c3ccc(C)cc3)nc12	1.9	-7.3	·	-11.8	81.7*	4.5	3.3
Cc1ccccc1-n1nnnc1SCC(=O)c1c(N)n(C)c(=O)n(C)c1=O	0.9	8.0	-6.1	0.8	23.1*	-7.1	-0.6
CO[C@H]1CC[C@@H]2CCOc3c(C#N)cccc3C(=O)N(C)[C@H](C)C(=O)N(C)C[C@H]1O2	·	-12.1	8.4	-15.3[16.7 µM]	·	-18.5	·
O=C(NCC[C@H]1CC[C@@H](NS(=O)(=O)c2ccccc2F)[C@H](CO)O1)c1ccc(F)cc1	·	-6.8	1.2	5.8[16.7 µM]	·	0.2	·
Cc1c(Cl)cccc1NC(=O)CC1Oc2ccccc2NC1=O (stereo not given)	-1.8	0.0	·	-0.6	23.5*	10.4	4.7
Clc1ccc(-c2nnc(NCc3ccccc3)c3ccccc23)cc1	0.1	-54.0	-12.5	-13.7	18.0*	30.0	5.6
C[C@@H]1CN([C@H](C)CO)C(=O)c2cccc(NC(=O)CCCCCC(=O)Nc3ccccc3N)c2O[C@@H]1CN(C)C(=O)NC1CCCCC1	·	1.1	·	·	·	·	·
C[C@@H]1CN([C@@H](C)CO)C(=O)c2ccccc2-c2ccccc2CO[C@H]1CN(C)C(=O)CCC(F)(F)F	·	3.2	-0.3	-5.8[16.7 µM]	·	-6.9	·
CC[C@@H](C)[C@@H]1CN([C@@H](C)CN2CCC[C@H]2CN2C(N)=NC[C@@H]2Cc2ccccc2)C(=N)N1CCc1ccc(Cl)c(Cl)c1	1.3	·	10.6	·	22.8*	·	0.8
CNC[C@@H]1Oc2c(N)cccc2C(=O)N([C@H](C)CO)C[C@H]1C	·	1.2	-5.8	-25.0[16.7 µM]	·	10.7	·
